In the EternaBench riboswitch data:

Tested on: MS2 coat protein
Assay: apparent Kd, MS2 coat protein; higher = weaker binding; RNA-MaP array; FMN 200 µM where present
Summary of the method: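 The apparent Kd is the median of filtered binding-curve fits, one per cluster, to green signal normalised to red-channel RNA signal and control-cluster median Fmax. The clusters were on Illumina sequencing chips, and stalled E. coli RNA polymerase had transcribed the designs on them. Titration used SNAP-549-labelled MS2 coat protein from 0.7 or 1.5 nM, doubling to 3 µM, without and then with constant ligand, in 100 mM Tris-HCl pH 7.5, 80 mM KCl, 4 mM MgCl2, BSA, DTT, yeast tRNA and Tween-20.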

[1] = designed as: OFF switch for flavin mononucleotide, no ligand
[2] = ligand present: flavin mononucleotide, designed as: OFF switch for flavin mononucleotide
[3] = designed as: ON switch for flavin mononucleotide, no ligand
[4] = ligand present: flavin mononucleotide, designed as: ON switch for flavin mononucleotide

Sequence | apparent Kd [1] [nM] | apparent Kd [2] [nM] | apparent Kd [3] [nM] | apparent Kd [4] [nM]
AUGACAGGCAGAGCGCAACGGCGUACAUGAGGAUCACCCAUGUAGGAUAUGCUACACAAAGUGUAGCAGAAGGACAUGCGACGC | 23.4 | 42.2 | – | –
AUGAGAGCAGGAUAUGCAGGUGUGCCGGAAGAAAGAAGAGGACAUGAGGAUCACCCAUGUAGAAGGGCUAACCC | 41.1 | 19.8 | – | –
AUGAGGUCAGGAUAUGCAUGGCGGGACUUGCGUCGUGGCGUGCAGAAGGGACAUGAGGAUCACCCAUGUGGACC | 36.4 | 39.5 | – | –
AUGAGGUCAGGAUAUGCAUGGCGGGACUUGCGUCGUGGCGUGGAGAAGGGACAUGAGGAUCACCCAUGUGGAGU | 91.4 | 50.5 | – | –
AUGAGUAAAGCAGGAUAUCUAUUGUCUCUGAAACAUGAGGAUCACCCAUGUAGAGAAGGGCUAAGUCUUACUCUUCGGAGUUGA | 9.98 | 10.3 | – | –
AUGAGUAAAGCAGGAUAUCUAUUGUCUCUGUAACAUGAGGAUCACCCAUGUAGAGAAGGGCUUAGUCAUACACUUCGAAGUUGA | 9.13 | 10.1 | – | –
AUGAUUAUACAAGGAUAUCAAUUGUAUACAAGUCUUACAUGAGGAUCACCCAUGUUAAAUUUUUUUGAGAAGGUGUGUUGUCAG | – | – | 35.6 | 30.6
AUGCAGCCACCACAGGAUAUACGUGGAUCGACAUGAGGAUCACCCAUGUAUAUCCUAAUAAUUGCGUAGAAGGGUGGUCGGCUGG | – | – | 555 | 81.8
AUGCCCUGAGGAUAUCUCAUCCCGCACAUGAGGAUCACCCAUGUUCUUCUCCGGGUUCCGAGAGAAGGCAGGCCUA | 157 | 81.9 | – | –
AUGCCUAAUGAGAAGGUGUAUAUAAAUUAUAUACAAGGAUAUCGGUCAAGCAUGAAAACAUGAGGAUCACCCAUGUUAAGGCAU | – | – | 7.57 | 6.36
AUGCUAUAUGUAGGAUAUUCAAAGAAAGAGAAUGAAGAAGGACAUGAGGAUCACCCAUGUAAAAUGUAGAUAGAUAUCAUACAU | 18 | 14 | – | –
AUGCUUCACACAGGAUAUACAUGAGGAUCACCCAUGUGUCCAAAGUAGCUGACACGAGCUACGCGGUAGAAGGGUGUGAAGCAU | 17.3 | 54.3 | – | –
AUGCUUCACACAGGAUAUACAUGAGGAUCACCCAUGUGUCCUACGUAGCUGACACGAGCUACGCGGUAGAAGGGUGUGAAGCAU | 18.6 | 93.7 | – | –
AUGCUUCACACAGGAUAUACAUGAGGAUCACCCAUGUGUCCUCCGUAGCUGACACCAGCUACGCUGUAGAAGGGUGUGAAGCAU | 261 | 201 | – | –
AUGCUUUAUGUAGGAUAUUCAAACGGUAAGAAUGGAGAAGGACAUGAGGAUCACCCAUGUAAAAUAUUAUUAGAUAUCAUACAU | 22.1 | 19.4 | – | –
AUGCUUUGUGUAGGAUAUGCAUACGGUACGUAUGCAGAAGGACAUGAGGAUCACCCAUGUAUAUUAUUAUUACAUAUCAUACAU | 35.3 | 229 | – | –
AUGGACGCAGGAUAUACAUGAGGAUCACCCAUGUUAGGGUUAAGAGAAGGAAGGGAGAGUAGAAGGGCGAGAGU | 118 | 89.3 | – | –
AUGGGCUAGGAGAAGGGCUAGAGUGUGAUAUAUUUGCCCGCGAGCACAUGAGGAUCACCCAUGUAGCAGGAUAUCCAAGCCGGU | 7.43 | 18 | – | –
AUGGUGGUAGGAUAUACAACUACUUGAUCGCGUUUCAUGGAACAUGAGGAUCACCCAUGUAGAAGGGCCCGAGG | 794 | 552 | – | –
AUGGUUGUCGUAGGAUAUGUAGGAUAUUCCUACAUGAGGAUCACCCAUGUUCGCAUGGAAGAAGGACAGAAGGACGAUGACCAG | – | – | 1020 | 9.57
AUGUGACAUGAGGAUCACCCAUGUAAGGAUAUAUGACUAAGGACUUCCUUGGUAGCGCGUAGAAGGUACGUGAA | 19.6 | 20 | – | –

Sequence | apparent Kd [1] [nM] | apparent Kd [2] [nM] | apparent Kd [3] [nM] | apparent Kd [4] [nM]
AUGUGGUUCCCGGCCGUCGUGUACGAGGAUAUCCUCGAACAUGAGGAUCACCCAUGUAACGUUGUGGAGAAGGCGUACGCUCGG | – | – | 31.3 | 5.48
AUUAAACAUGAGGAUCACCCAUGUCAACAAAGUCGAGGAUAUGGGCAAUUAAAAUAAGAACCAGAAGGCGAAUAAU | – | – | 340 | 35.4
AUUAAACAUGAGGAUCACCCAUGUCAACAAAGUCGAGGAUAUGGGCAUAUUAUCUUAUUUCCAGAAGGCGAAUAAU | – | – | 121 | 33.9
AUUAAGCAGCAGGAUAUAAUUAUCUGAAGGUGGUUAGAAGGGCUGACAUGAGGAUCACCCAUGUGCUCUUCGUG | 16.2 | 32.2 | – | –
AUUACAUGAGGAUCACCCAUGUACAGCACGUUUCAAAACAGUGAGGAUAUACGAAAUGUAGGAACGUAGAAGGCACUGGGUGCA | – | – | 98.3 | 34.2
AUUAGUAUCUAGGAUAUCUAGUACAUAGUAUCUAGAGAAGGAGAUACAUGAGGAUCACCCAUGUUCUGUGUUCU | 27.2 | 64.5 | – | –
AUUAUACAUGAGGAUCACCCAUGUAAUUAAUUAAUUAAGAUCUAGGAUAUCAGCUCGAAUAGAGCUGAGAAGGAGAUCACAUGU | – | – | 31.7 | 18
AUUAUAUAGACAGGAUAUUGAUUAUUAUUUUAACAUGAGGAUCACCCAUGUAGCCUUAUGUAUAGCAAGAAGGGUCAUUUAUUA | 135 | 206 | – | –
AUUAUGUUAGGAUAUGCUUAUGGUGGAUAGUCCGAUAUGAUGCAGAAGGGACAUGAGGAUCACCCAUGUACUGA | 27.3 | 29.5 | – | –
AUUCAGCGAGGAUAUACAGGUUCUGGGUGAGGCUCGGCGAGACAUGAGGAUCACCCAUGUAGAAGGUGCUAGCC | 341 | 284 | – | –
AUUGCUAGCGCAGGAUAUGAUGCGAAAAUUGCGUCAGAAGGGUGUAAUCUCUCAUUGCGGGAGGACAUGAGGAUCACCCAUGUC | – | – | 142 | 87
AUUGUAGUUGUGAGGAUAUCGUAGAUUUAUUGAAACGAGAAGGCACAUGAGGAUCACCCAUGUAAGUUGUAGGU | 71.2 | 267 | – | –
AUUGUUAAGUUAGGAUAUAGUAAAAUAAUUUAAUUAGAAGGAGCUCACAUGAGGAUCACCCAUGUAAGAGGAUCACCCAUGUAU | 23.5 | 18.9 | – | –
AUUUAAUUUAGCGAGAUCACAUGAGGAUCACCCAUGUAUAUAUAGGAUAUCAGCUCGUUUAGAGCUGAGAAGGAUAUAUACCGC | 89.8 | 147 | – | –
AUUUACAAGUAAGGAUAUCGGGUAUAGUUAACUCGAGAAGGUACAUGAGGAUCACCCAUGUAGUAGAUACAUAGAACUGUUUUG | 13.6 | 12.7 | – | –
AUUUAGUCAGGAUAUACAUGAGGAUCACCCAUGUAAACUUUUAGUUUAAUUUGAAUGUGUAGAAGGGACAUUUU | 28.8 | 29.8 | – | –
AUUUAUAAGUAAGGAUAUCGGUUAUAUUUAAUUCGAGAAGGUACAUGAGGAUCACCCAUGUAAUAAAUAAAUAAAAUUUUUUUU | 36.4 | 28.7 | – | –
AUUUCGUCAGGAUAUCCUAGUAAUUGUUUCAUAUUUACAAAGGAGAAGGGACAUGAGGAUCACCCAUGUUGGUC | 64.6 | 116 | – | –
AUUUGAAUGUCAGGAUAUGGUAGAUUAUUCUUAUCAGAAGGGAUAAUUAUACUCAAGUACAUGAGGAUCACCCAUGUUAAAUCA | – | – | 12 | 12.6
AUUUGUAAUACAGGAUAUGUUAGUUUACAGUAGAUUGGUUAUUACUCAACUACAGAAGGGUAGUACAUGAGGAUCACCCAUGUA | – | – | 20.7 | 14.8
AUUUUAAAGGGAGGAUAUACAUGAGGAUCACCCAUGUAAACGUGAGGAUCACCCAUGUUAACAAUGUAGAAGGCCUAUAUCUAU | 41.1 | 31 | – | –
